Hits are enriched below; roughly 4.5% of the tested compounds scored in any of these assays.
OX1R antag-1 = OX1R (HCRTR1) antagonists, primary screen, fluorescence, CHO/OX1R cells, Fluo-8 calcium, orexin A; Orexin/Hypocretin receptor type 1 (Homo sapiens), O43613; Fluo-8 calcium fluorescence; inhibition, % at 5 µM; 330,000 compounds, 0.43% hits;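 active = inhibition above its plate's threshold, mean inhibition of all tested compounds on the plate plus 3 SD, cut at about 37% in these data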
Target sequence (O43613 whole entry, looked up): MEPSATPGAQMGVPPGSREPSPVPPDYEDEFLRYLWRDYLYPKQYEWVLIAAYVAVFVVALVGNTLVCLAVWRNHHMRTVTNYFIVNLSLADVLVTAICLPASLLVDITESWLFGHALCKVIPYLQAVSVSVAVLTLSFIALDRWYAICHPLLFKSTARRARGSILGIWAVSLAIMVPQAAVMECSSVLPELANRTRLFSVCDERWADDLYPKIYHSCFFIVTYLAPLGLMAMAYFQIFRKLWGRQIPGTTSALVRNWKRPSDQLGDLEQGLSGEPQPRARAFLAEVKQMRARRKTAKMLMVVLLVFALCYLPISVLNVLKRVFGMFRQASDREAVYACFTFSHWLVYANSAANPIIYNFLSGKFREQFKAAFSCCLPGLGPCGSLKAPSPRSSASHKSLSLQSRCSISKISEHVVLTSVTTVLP
TAAR1 antagonist = human TAAR1 antagonists, primary screen, Fluo-8 calcium fluorescence, CHO RD-HGA16 cells | Trace amine-associated receptor 1 (Homo sapiens), Q96RJ0 | antagonist | inhibition, % at 3 µM | 360,000 compounds, 1.5% hits;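 active = inhibition above a per-plate cutoff, the mean inhibition of test compounds on that plate plus 3 SD, cut at about 49% in these data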
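Test system: CHO RD-HGA16 cells bearing hTAAR1 | Reagent: β-PEA, EC80 | Compound dosing: 3 µM, single point | Schedule: Dye loading 75 min at 37 °C, then 30 min room temperature | Signal: Calcium fluorescence with Fluo-8 | Evaluation: Percent inhibition of PEA-evoked calcium signal, max/basal emission ratio | Control set: DMSO-only wells and EC80 β-PEA-stimulated wells | Repeats: Singlicate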
GPR7 antag = GPR7 receptor antagonists, primary screen, cell-based, fluorescence, single concentration | GPR7-expressing cells, fluorescence antagonist assay | inhibition, % at 4.4 µM | 290,000 compounds, 1.1% hits | AID 1861, 2009; in the data active = inhibition above about 16%, passing the limit was not always enough;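 also: cells stimulated with the agonist NPW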
CHO parental Ca = ATP-evoked calcium signal inhibitors, parental CHO, primary screen, counter-screen for OX1R antagonist project, cell-based, fluorescence, Fluo-8 calcium dye | parental CHO-K1, ATP-induced calcium, Fluo-8 fluorescence | inhibition, % at 5.6 µM | 330,000 compounds, 0.63% hits | AID 463079, 2010;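 active = inhibition above that plate's mean sample inhibition plus 3 SD, cut at about 26% in these data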
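Test system: untransfected parental CHO cell line; also added: ATP stimulus; dosing: 5.6 µM, single dose; signal: calcium-sensitive Fluo-8 fluorescence; measure: percent inhibition of ATP-evoked calcium rise, normalized to controls; benchmarks: low control ATP plus DMSO, high control DMSO only; replication: one well per compound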
OX1R antag-2 = antagonists of human orexin 1 receptor (OX1R) | Orexin/Hypocretin receptor type 1 (Homo sapiens), O43613 | OX1R-expressing cells, FRET antagonist read-out | inhibition, % at 6.6 µM | 330,000 compounds, 1.8% hits | AID 485270, 2010; in the data active = inhibition mostly above about 38%, no sharp cut-off; inactive = mostly below about 40%
TAAR1 agonist = human TAAR1 agonists, primary screen, Fluo-8 calcium fluorescence, CHO RD-HGA16 cells; activation, % at 3 µM; Trace amine-associated receptor 1 (Homo sapiens), Q96RJ0; vehicle wells 0%, saturating PEA agonist 100%; 360,000 compounds, 0.99% hits; AID 624467, 2012;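 active = activation above the mean activation of all test compounds in the run plus 3 SD, cut at about 38% in these data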
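test system = CHO RD-HGA16 cells carrying human TAAR1 plus Gα16 | schedule = 17-24 h seeding, 75 min 37 °C dye, 30 min RT | compound dosing = 3 µM single concentration | control set = DMSO and PEA EC100 | replicates = n 1 | signal = Fluo-8 fluorescence, 5 s baseline then 140 s kinetic read | measure = percent activation vs PEA EC100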
TAAR1 ag conf = human TAAR1 agonists, retest of hits, confirmation, Fluo-8 calcium fluorescence, CHO RD-HGA16 cells; shares compounds with TAAR1 agonist; scaled: DMSO 0%, maximal phenethylamine 100%; activation, % at 3 µM; 2,400 compounds, 82% hits;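 active = activation above a cutoff set at the run's mean compound activation plus 3 SD, cut at about 39% in these data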
Ga16 ag counter = nonselective calcium mobilization agonists, CHO-Ga16 cells, counter-screen for hTAAR1 agonist project, cell-based, fluorescence, CHO-Ga16 parental line | Fluo-8 calcium fluorescence; normalized to maximal ATP response, DMSO zero | activation, % at 3 µM | shares compounds with TAAR1 agonist | 2,400 compounds, 50% hits;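 active = activation above the run cutoff, the mean activation over all tested wells plus 3 SD, cut at about 12% in these data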
TAAR1 desens = TAAR1 desensitization by agonist hits, confirmation, counter-screen for TAAR1 agonist project, cell-based, fluorescence, tachyphylaxis | shares compounds with TAAR1 agonist | CHO RD-HGA16 hTAAR1, Fluo-8 calcium, beta-PEA response inhibition | inhibition, % at 3 µM | 2,400 compounds, 46% hits | AID 651951, 2012;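 active = inhibition above the run cutoff, the mean inhibition of all test compounds plus 3 SD, cut at about 49% in these data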;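 also: beta-PEA stimulus applied at its EC80; loss of beta-PEA calcium signal after compound pretreatment read as receptor desensitization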
Ga16 antag count = inhibition of ATP-evoked calcium response in CHO-Ga16 cells, counter-screen for TAAR1 agonist project, cell-based, fluorescence; shares compounds with TAAR1 agonist; CHO-Ga16 ATP-induced calcium, Fluo-8 fluorescence; inhibition, % at 3 µM; 2,400 compounds, 39% hits;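 active = inhibition above the plate's mean compound inhibition plus 3 SD, computed per plate, cut at about 22% in these data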
A number is an active result; 0 = inactive; - = not tested or not shown; + = active, no number.

SMILES	OX1R antag-1	TAAR1 antagonist	GPR7 antag	CHO parental Ca	OX1R antag-2	TAAR1 agonist	TAAR1 ag conf	Ga16 ag counter	TAAR1 desens	Ga16 antag count
Cc1cc(C(=O)CN2C(=O)C(=O)N(C3CCCC3)C2=O)c(C)n1CCc1ccccc1	-	0	-	-	-	49	80	0	55	0
NC(=O)[C@@H]1CCCN1C(=O)[C@@H](Cc1ccccc1)NC(=O)[C@H]1O[C@@H](n2ccc(=O)[nH]c2=O)[C@H](O)[C@@H]1O	-	0	-	-	-	0	-	-	-	-
COc1ccc(OC)c(CCNC(=O)c2ccc3c(c2)N(Cc2ccc(F)cc2)CCS3)c1	0	-	0	0	0	-	-	-	-	-
O=C(CC(NCCc1ccccc1)C(=O)O)Nc1ccc(O)cc1 (stereo not drawn)	0	0	0	0	0	50.1	90.6	0	73.9	0
CC(=O)NC1CCCCN(C)C1=O (stereo not drawn)	-	0	-	-	-	0	-	-	-	-
CCOC(=O)c1cc2c(=O)n3ccccc3nc2n(CCOC)c1=NC(=O)C(C)(C)C	0	0	0	0	0	0	-	-	-	-
CCOC(=O)c1cncc(C#CCOC(=O)Nc2ccc(OC(F)(F)F)cc2)c1	0	73	0	0	0	51	49	32	81	62
O=C(O)CC(NC(=O)C1c2ccccc2Oc2ccccc21)c1ccc(OC2CCCC2)cc1 (stereo not drawn)	0	0	0	0	0	58	83	49	0	0
Cc1ccc(S(=O)(=O)NCC2CCC(C(=O)NCc3ccc4c(c3)OCO4)CC2)cc1 (stereo not drawn)	0	0	0	0	0	0	-	-	-	-
COc1ccc(Cn2ccnc2SCC(=O)Nc2ccc(F)cc2F)cc1	-	0	-	-	-	0	-	-	-	-
O=C(COC(=O)c1ccccc1C(=O)c1ccccc1)Nc1ccc(SC(F)F)cc1	0	0	0	0	0	0	-	-	-	-
CCOc1ccc(NS(=O)(=O)c2ccc(C(=O)NCC3(N(C)C)CCCCC3)cc2)cc1	0	0	-	54.9	0	65.6	0	0	0	26.8
CCOc1ccccc1NC(=O)Nc1cnccn1	0	0	0	0	0	0	-	-	-	-
Cc1ccccc1NC(=S)NCCc1ccccc1	0	0	0	0	0	49	82	0	0	0
COc1cccc(-c2cnc3c(NC(C)=O)cc(-c4ccc(OC)c(OC)c4)cn23)c1	-	0	-	-	-	0	-	-	-	-
C=CCn1c(CSc2ccccc2[N+](=O)[O-])n[nH]c1=S	0	0	0	0	0	0	-	-	-	-
O=C(CN(c1ccc(Cl)c(Cl)c1)S(=O)(=O)c1ccccc1)N1CCc2ccccc2C1	0	0	0	0	74	58	76	0	0	0
COc1ccc(CC(=O)NC(=S)Nc2cccc(CO)c2)cc1	0	0	-	0	0	79	83	55	0	0
CC1CCc2sc(C(=O)OCC(=O)NCc3ccccc3)cc2C1 (stereo not drawn)	0	0	0	0	0	43	0	0	0	0
COc1ccc(Br)cc1CSC(=N)N	0	0	0	0	0	46	71	0	0	0
O=C(Cc1ccccc1)Nc1ccc(NC(=O)c2ccco2)cc1Cl	0	0	0	0	0	0	-	-	-	-
Cc1ccccc1CCNC(=O)c1ccc(Cl)c(S(=O)(=O)N2CC(C)OC(C)C2)c1 (stereo not drawn)	0	0	-	0	0	59	0	0	0	27
Oc1ccc(C[C@@H]2CNCCN2CCC23CC4CC(CC(C4)C2)C3)cc1	0	0	-	0	0	48.5	62.4	30.9	0	42.2
COc1cccc(/C=N/NC(=O)C(=O)NCc2ccco2)c1OC	0	0	0	0	0	0	-	-	-	-
COc1cc(C(c2sc3nc(C)nn3c2O)N2CCc3ccccc3C2)cc(OC)c1OC (stereo not drawn)	0	0	0	0	0	45	45	0	0	0
SMILES	OX1R antag-1	TAAR1 antagonist	GPR7 antag	CHO parental Ca	OX1R antag-2	TAAR1 agonist	TAAR1 ag conf	Ga16 ag counter	TAAR1 desens	Ga16 antag count
Nc1[nH]c(C(=O)c2ccccc2)c(-c2ccccc2)c1C(=O)NCCc1c[nH]c2ccccc12	-	0	-	-	-	0	-	-	-	-
C=CCN(CC=C)S(=O)(=O)c1ccc2nc(NC(=O)C(C)C)sc2c1	0	0	0	0	0	40	69	31	0	0
Cc1cc(C(=O)Nc2cccc(O)c2)c(C)o1	0	0	0	0	0	50	50	17	0	0
O=C(CNC(=O)c1ccccc1Cl)N/N=C/C=C/c1ccccc1	0	-	0	0	0	-	-	0	-	0
C=C1C(C(=O)Nc2ccccc2)C1C(=O)Nc1ccccc1 (stereo not drawn)	0	0	0	0	0	0	-	-	-	-
CN(C)/C=C1\C=C2C(=O)c3ccccc3N2C1=O	46	87	0	50	0	413	+	+	104	94
COC(=O)c1cc(-c2ccccc2)n(CCN)c1C	0	0	-	0	0	46	51	0	0	0
CN(C)C(/C=C/Nc1ccc(C#N)cc1)=C(C#N)C#N	0	0	0	0	0	0	-	-	-	-
O=C(CN1C(=O)NC2(CCCCCCC2)C1=O)Nc1cccc(Br)c1	0	0	-	0	0	0	-	-	-	-
N#C/C(=C\c1c(Oc2ccccc2Cl)nc2ccccn2c1=O)C(=O)NC1CCS(=O)(=O)C1 (stereo not drawn)	0	0	0	0	0	0	-	-	-	-

Screening results as filed in PubChem BioAssay.
